≈ marks a conversion by molar mass, not a printed value.
Assays:
Type in all cases: functional
Staphylococcus aureus [1] = assay: Reduction in bioluminescent methicillin-resistant Staphylococcus aureus Xen1 in neutropenic CD1 mouse with peritonitis at 50 mg/kg, sc after 5 hrs relative to control; parameters: scale not given: the % may be the effect or the level left; conditions: route subcutaneous
How it was run: (§1)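 Cyclophosphamide-neutropenic female CD-1 mice (150 mg/kg i.p. day −4, 100 mg/kg day −1) were infected i.p. with a lethal inoculum in 6% mucin. A single s.c. or gavage dose was given 1 h later. Mice were anesthetized and imaged hourly to 5 h. Region-of-interest total flux (photons/s/cm2) was averaged over 5 mice. Percent reduction is relative to time-matched saline (10 ml/kg s.c.) controls.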

Staphylococcus aureus [2] = assay: Reduction in bioluminescent methicillin-sensitive Staphylococcus aureus Xen29 in neutropenic CD1 mouse with peritonitis at 50 mg/kg, sc after 2 hrs relative to control; parameters: scale not given: the % may be the effect or the level left; conditions: route subcutaneous
How it was run: (§2)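 Neutropenia was induced with cyclophosphamide 150 mg/kg i.p. at day −4 and 100 mg/kg i.p. at day −1. Mice were then infected i.p. with Xen-29 (2 × 10^7 to 5 × 10^8 CFU) in 6% mucin (n = 5/group) and dosed once, s.c. or by gavage, at 1 h. Luminescence was imaged hourly under anesthesia, 0–5 h postdosing. Mean region-of-interest flux is given as percent reduction versus time-matched saline (10 ml/kg s.c.) controls.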

Staphylococcus aureus [3] = assay: Antibacterial activity against methicillin-susceptible Staphylococcus aureus Xen29 infected neutropenic CD1 mouse assessed as mouse survival at 50 mg/kg, sc after 24 hrs; conditions: route subcutaneous
How it was run: (§3)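 Female CD-1 mice (20–25 g) were made neutropenic with cyclophosphamide i.p. at 150 mg/kg 4 days and 100 mg/kg 1 day before infection. They were infected i.p. with a lethal dose of lux strain (2 × 10^7 to 5 × 10^8 CFU/mouse) suspended in 6% hog gastric mucin. A single s.c. or gavage dose was given 1 h later. Survivors were counted daily for 7 days, n=5/group.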

Staphylococcus aureus [4] = assay: Reduction in bioluminescent methicillin-resistant Staphylococcus aureus Xen1 in neutropenic CD1 mouse with peritonitis at 50 mg/kg, sc after 2 hrs relative to control; parameters: scale not given: the % may be the effect or the level left; conditions: route subcutaneous; how it was run: as §1
Staphylococcus aureus [5] = assay: Reduction in bioluminescent methicillin-sensitive Staphylococcus aureus Xen29 in immunocompetent CD1 mouse with peritonitis at 50 mg/kg, sc after 3 hrs relative to control; parameters: scale not given: the % may be the effect or the level left; conditions: route subcutaneous
How it was run: (§4)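 Peritonitis in healthy female CD-1 mice (n = 5/group): i.p. Xen-29 (2 × 10^7 to 5 × 10^8 CFU) in 6% mucin, then a single s.c. or gavage dose at 1 h. Controls got saline 10 ml/kg s.c. Mice were anesthetized hourly (pentobarbital 60 mg/kg i.p. or isoflurane) and imaged ventral side up for 1–5 min, to 5 h postdosing. Total flux (photons/s/cm2) over the infected region was averaged per group. Percent reduction is versus time-matched saline controls.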

Staphylococcus aureus [6] = assay: Antibacterial activity against methicillin-resistant Staphylococcus aureus Xen1 infected neutropenic CD1 mouse assessed as mouse survival at 50 mg/kg, sc after 24 hrs; conditions: route subcutaneous; how it was run: as §3
Staphylococcus aureus [7] = assay: Antimicrobial activity against bioluminescent methicillin-resistant Staphylococcus aureus Xen1
How it was run: (§5)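 MIC by broth microdilution following CLSI guidelines against bioluminescent lux-carrying strains (Xen-1 plasmid-borne lux, Xen-29 chromosomal lux), grown overnight in Mueller-Hinton broth at 37°C.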

Staphylococcus aureus [8] = assay: Reduction in bioluminescent methicillin-sensitive Staphylococcus aureus Xen29 in neutropenic CD1 mouse with peritonitis at 50 mg/kg, sc after 5 hrs relative to control; parameters: scale not given: the % may be the effect or the level left; conditions: route subcutaneous; how it was run: as §2
Staphylococcus aureus [9] = assay: Antibacterial activity against methicillin-resistant Staphylococcus aureus Xen1 infected neutropenic CD1 mouse assessed as mortality at 50 mg/kg, sc after 7 days; conditions: 168 h, route subcutaneous; how it was run: as §3
Staphylococcus aureus [10] = assay: Antibacterial activity against methicillin-susceptible Staphylococcus aureus Xen29 infected neutropenic CD1 mouse assessed as mortality at 50 mg/kg, sc after 7 days; conditions: 168 h, route subcutaneous; how it was run: as §3
Staphylococcus aureus [11] = assay: Reduction in bioluminescent methicillin-sensitive Staphylococcus aureus Xen29 in immunocompetent CD1 mouse with peritonitis at 50 mg/kg, sc after 4 hrs relative to control; parameters: scale not given: the % may be the effect or the level left; conditions: route subcutaneous; how it was run: as §4
Staphylococcus aureus [12] = assay: Reduction in bioluminescent methicillin-sensitive Staphylococcus aureus Xen29 in immunocompetent CD1 mouse with peritonitis at 50 mg/kg, sc after 5 hrs relative to control; parameters: scale not given: the % may be the effect or the level left; conditions: route subcutaneous
How it was run: (§6)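 Peritonitis in healthy female CD-1 mice: lethal i.p. inoculum in 6% mucin, single s.c. dose 1 h later. Mice were anesthetized hourly (isoflurane inhalation or pentobarbital 60 mg/kg i.p.) and imaged ventral side up for 1–5 min. Total flux (photons/s/cm2) was taken over the infected-site region of interest and averaged over 5 mice. Percent reduction is versus saline-treated (10 ml/kg s.c.) controls at the same time point.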

Staphylococcus aureus [13] = assay: Reduction in bioluminescent methicillin-sensitive Staphylococcus aureus Xen29 in neutropenic CD1 mouse with peritonitis at 50 mg/kg, sc after 4 hrs relative to control; parameters: scale not given: the % may be the effect or the level left; conditions: route subcutaneous; how it was run: as §2
Staphylococcus aureus [14] = assay: Reduction in bioluminescent methicillin-resistant Staphylococcus aureus Xen1 in immunocompetent CD1 mouse with peritonitis at 50 mg/kg, sc after 2 hrs relative to control; parameters: scale not given: the % may be the effect or the level left; conditions: route subcutaneous; how it was run: as §6
Staphylococcus aureus [15] = assay: Antibacterial activity against methicillin-susceptible Staphylococcus aureus Xen29 infected nonneutropenic CD1 mouse assessed as mouse survival at 50 mg/kg, sc after 7 days; conditions: 168 h, route subcutaneous
How it was run: (§7)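 Healthy female CD-1 mice (20–25 g) were infected i.p. with a lethal dose of lux strain (2 × 10^7 to 5 × 10^8 CFU/mouse) from an overnight Mueller-Hinton culture suspended in 6% hog gastric mucin. A single s.c. dose was given 1 h post-inoculation. Survival was recorded daily for 7 days, n=5/group.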

Staphylococcus aureus [16] = assay: Reduction in bioluminescent methicillin-sensitive Staphylococcus aureus Xen29 in neutropenic CD1 mouse with peritonitis at 50 mg/kg, sc after 3 hrs relative to control; parameters: scale not given: the % may be the effect or the level left; conditions: route subcutaneous; how it was run: as §1
Staphylococcus aureus [17] = assay: Antimicrobial activity against bioluminescent methicillin-susceptible Staphylococcus aureus Xen29; how it was run: as §5
Staphylococcus aureus [18] = assay: Reduction in bioluminescent methicillin-resistant Staphylococcus aureus with peritonitis Xen1 in immunocompetent CD1 mouse at 50 mg/kg, sc after 3 hrs relative to control; parameters: scale not given: the % may be the effect or the level left; conditions: route subcutaneous; how it was run: as §6
Staphylococcus aureus [19] = assay: Antibacterial activity against methicillin-resistant Staphylococcus aureus Xen1 infected nonneutropenic CD1 mouse assessed as mouse survival at 50 mg/kg, sc after 7 days; conditions: 168 h, route subcutaneous; how it was run: as §7
Staphylococcus aureus [20] = assay: Reduction in bioluminescent methicillin-sensitive Staphylococcus aureus Xen29 in immunocompetent CD1 mouse with peritonitis at 50 mg/kg, sc relative to control; parameters: scale not given: the % may be the effect or the level left; conditions: route subcutaneous; how it was run: as §4
Staphylococcus aureus [21] = assay: Reduction in bioluminescent methicillin-sensitive Staphylococcus aureus Xen29 in neutropenic CD1 mouse with peritonitis at 100 mg/kg, sc after 2 hrs relative to control; parameters: scale not given: the % may be the effect or the level left; conditions: route subcutaneous; how it was run: as §2
Staphylococcus aureus [22] = assay: Reduction in bioluminescent methicillin-sensitive Staphylococcus aureus Xen29 in neutropenic CD1 mouse with peritonitis at 100 mg/kg, sc after 3 hrs relative to control; parameters: scale not given: the % may be the effect or the level left; conditions: route subcutaneous; how it was run: as §2
Staphylococcus aureus [23] = assay: Reduction in bioluminescent methicillin-sensitive Staphylococcus aureus Xen29 in immunocompetent CD1 mouse at 100 mg/kg, sc after 4 hrs relative to control; parameters: scale not given: the % may be the effect or the level left; conditions: route subcutaneous; how it was run: as §4
Staphylococcus aureus [24] = assay: Reduction in bioluminescent methicillin-sensitive Staphylococcus aureus Xen29 in immunocompetent CD1 mouse with peritonitis at 100 mg/kg, sc after 3 hrs relative to control; parameters: scale not given: the % may be the effect or the level left; conditions: route subcutaneous; how it was run: as §4
Staphylococcus aureus [25] = assay: Reduction in bioluminescent methicillin-sensitive Staphylococcus aureus Xen29 in neutropenic CD1 mouse with peritonitis at 100 mg/kg, sc after 4 hrs relative to control; parameters: scale not given: the % may be the effect or the level left; conditions: route subcutaneous; how it was run: as §2
Staphylococcus aureus [26] = assay: Reduction in bioluminescent methicillin-sensitive Staphylococcus aureus Xen29 in immunocompetent CD1 mouse with peritonitis at 100 mg/kg, sc relative to control; parameters: scale not given: the % may be the effect or the level left; conditions: route subcutaneous; how it was run: as §4
Staphylococcus aureus [27] = assay: Protection against methicillin-susceptible Staphylococcus aureus Xen29 infection in nonneutropenic CD1 mouse at 100 mg/kg, po after 7 days
How it was run: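 Female CD-1 mice (20–25 g, n = 5/group) were given an i.p. lethal inoculum of lux-bearing MSSA Xen-29 (2 × 10^7 to 5 × 10^8 CFU/mouse) suspended in 6% hog gastric mucin. A single dose was given by gavage 1 h after inoculation. Survival was recorded daily for 7 days after inoculation.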

Staphylococcus aureus [28] = assay: Reduction in bioluminescent methicillin-sensitive Staphylococcus aureus Xen29 in neutropenic CD1 mouse with peritonitis at 100 mg/kg, sc after 5 hrs relative to control; parameters: scale not given: the % may be the effect or the level left; conditions: route subcutaneous; how it was run: as §2
Staphylococcus aureus [29] = assay: Reduction in bioluminescent methicillin-sensitive Staphylococcus aureus Xen29 in immunocompetent CD1 mouse with peritonitis at 100 mg/kg, sc after 5 hrs relative to control; parameters: scale not given: the % may be the effect or the level left; conditions: route subcutaneous; how it was run: as §4
Staphylococcus aureus [30] = assay: Antibacterial activity against methicillin-susceptible Staphylococcus aureus Xen29 infected neutropenic CD1 mouse assessed as mortality at 100 mg/kg, po within 24 hrs; conditions: Xen29, 24 h; how it was run: as §3
Staphylococcus aureus [31] = assay: Antibacterial activity against methicillin-resistant Staphylococcus aureus Xen1 infected neutropenic CD1 mouse assessed as mortality at 100 mg/kg, po within 24 hrs; conditions: Xen1, 24 h; how it was run: as §3

Work on CCCCCCCCCC(=O)N[C@@H](Cc1c[nH]c2ccccc12)C(=O)N[C@H](CC(N)=O)C(=O)N[C@@H](CC(=O)O)C(=O)N[C@@H]1C(=O)NCC(=O)N[C@@H](CCCN)C(=O)N[C@@H](CC(=O)O)C(=O)N[C@H](C)C(=O)N[C@@H](CC(=O)O)C(=O)NCC(=O)N[C@H](CO)C(=O)N[C@@H]([C@H](C)CC(=O)O)C(=O)N[C@@H](CC(=O)c2ccccc2N)C(=O)O[C@@H]1C yielded an Activity (Staphylococcus aureus [1]) of 99.9%, an Activity (Staphylococcus aureus [2]) of 92% and a survival at 50 mg/kg (Staphylococcus aureus [3]) of 100%. For the same compound, the Activity (Staphylococcus aureus [4]) was 93%, the Activity (Staphylococcus aureus [5]) was 96% and the survival at 50 mg/kg (Staphylococcus aureus [6]) was 100%. The MIC (Staphylococcus aureus [7]) was 0.5 µg/mL (≈ 0.309 µM), the Activity (Staphylococcus aureus [8]) was over 99.7% and the survival at 50 mg/kg (Staphylococcus aureus [9]) was 40%. The survival at 50 mg/kg (Staphylococcus aureus [10]) was 40%, the Activity (Staphylococcus aureus [11]) was 98% and the Activity (Staphylococcus aureus [12]) was 99%. It also gave an Activity (Staphylococcus aureus [13]) of 99.4%, an Activity (Staphylococcus aureus [14]) of 89% and a survival at 50 mg/kg (Staphylococcus aureus [15]) of 100%. For the same compound, the Activity (Staphylococcus aureus [16]) was 98%, the MIC (Staphylococcus aureus [17]) was 1 µg/mL (≈ 0.617 µM) and the Activity (Staphylococcus aureus [18]) was 97%. For the same compound, the survival at 50 mg/kg (Staphylococcus aureus [19]) was 100% and the Activity (Staphylococcus aureus [20]) was 90%.
Work on CCOc1ccc2ccccc2c1C(=O)N[C@@H]1C(=O)N2[C@@H]1SC(C)(C)[C@@H]2C(=O)O [NAFCILLIN] yielded an Activity (Staphylococcus aureus [21]) of 84%, an Activity (Staphylococcus aureus [22]) of 95.6% and an Activity (Staphylococcus aureus [23]) of 96%. It also gave an Activity (Staphylococcus aureus [24]) of 93%, an MIC (Staphylococcus aureus [7]) of 64 µg/mL (≈ 154 µM) and an Activity (Staphylococcus aureus [25]) of 98.3%. It also gave an Activity (Staphylococcus aureus [26]) of 82%, an Activity (Staphylococcus aureus [27]) of 100% and an Activity (Staphylococcus aureus [28]) of 99.2%. The Activity (Staphylococcus aureus [29]) was 98%, the survival at 50 mg/kg (Staphylococcus aureus [15]) was 100% and the survival at 100 mg/kg (Staphylococcus aureus [30]) was 100%. The survival at 100 mg/kg (Staphylococcus aureus [31]) was 100% and the MIC (Staphylococcus aureus [17]) was 0.5 µg/mL (≈ 1.21 µM).
